We go through four molecules from ChEMBL document CHEMBL4765448, “Multiple biological active 4-aminopyrazoles containing trifluoromethyl and their 4-nitroso-precursors: Synthesis and evaluation” (Eur J Med Chem, 2020).

Data set [1] has as its system Mycobacterium tuberculosis. Nature of the data set: Antitubercular activity against Mycobacterium tuberculosis H37Rv. The data set is classed as functional. The procedure, abridged:
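Mycobacterium tuberculosis strain H37Rv; minimum inhibitory concentration (MIC) taken as the lowest level needed to inhibit bacterial growth; isoniazid and pyrazinamide served as reference drugs.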

Data set [2] has as its system Rattus norvegicus. Nature of the data set: Antiinflammatory activity in rat model of carrageenan-induced paw edema assessed as inhibition of hind paw swelling at 15 mg/kg, ip measured after 5 hrs. In kind it is functional, organism-based. A general note: The carrageenan paw model is a standard test of acute inflammation.
Data set [3] has as its system Trichophyton tonsurans. Nature of the data set: Antifungal activity against Trichophyton tonsurans. In kind it is functional.
The test system of data set [4] is Streptococcus pyogenes. Nature of the data set: Antibacterial activity against Streptococcus pyogenes. The data set is classed as functional.
In data set [5] the test system is Trichophyton rubrum. Nature of the data set: Antifungal activity against Trichophyton rubrum. The data set is classed as functional.
Data set [6] relates to Staphylococcus aureus. Nature of the data set: Antibacterial activity against Staphylococcus aureus. The data set is classed as functional.
Data set [7] concerns Shigella flexneri. Nature of the data set: Antibacterial activity against Shigella flexneri. The data set is classed as functional.
In data set [8] the test system is Microsporum canis. Nature of the data set: Antifungal activity against Microsporum canis. In kind it is functional.
Data set [9] deals with Pseudomonas aeruginosa. Nature of the data set: Antibacterial activity against Pseudomonas aeruginosa. The data set is classed as functional.
Data set [10] has as its system Trichophyton interdigitale. Nature of the data set: Antifungal activity against Trichophyton mentagrophytes var. interdigitale. In kind it is functional.
Data set [11] has as its system Epidermophyton floccosum. Nature of the data set: Antifungal activity against Epidermophyton floccosum. In kind it is functional.
In data set [12] the test system is Proteus vulgaris. Nature of the data set: Antibacterial activity against Proteus vulgaris. In kind it is functional.
Data set [13] relates to Serratia marcescens. Nature of the data set: Antibacterial activity against Serratia marcescens. The data set is classed as functional.
Data set [14] has as its system Klebsiella pneumoniae. Nature of the data set: Antibacterial activity against Klebsiella pneumoniae. In kind it is functional.
Data set [15] relates to Candida albicans. Nature of the data set: Antifungal activity against Candida albicans. In kind it is functional.
In data set [16] the test system is Nannizzia gypsea. Nature of the data set: Antifungal activity against Trichophyton gypseum. The data set is classed as functional.
Data set [17] in a line: Antioxidant activity assessed as trolox equivalent of ABTS radical scavenging activity measured after 1 hr by UV-vis spectrophotometric method. The data set is classed as functional. Summed up:
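ABTS cation-radical decolorization was read spectrophotometrically as the fall in absorbance after 1 h. Trolox was the reference. TEAC was taken as the ratio of concentration-response slopes, test/Trolox, and IC50 was also derived. Data are mean ± SEM, n = 3.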

Data set [18] in a line: Acute toxicity in mouse at 300 mg/kg, ip administered as single dose. To be noted: in vivo. In kind it is organism-based. Summed up:
(§1)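 Mice, single intraperitoneal dose, following OECD Guideline for testing of chemicals; three mice per dose level; doses tested 10–300 mg/kg. Read-out is the number of survivors out of 3, used to estimate the expected LD50 range.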

The subject of data set [19] is Escherichia coli. Nature of the data set: Antibacterial activity against Escherichia coli. The data set is classed as functional.
Data set [20] relates to Citrobacter braakii. Nature of the data set: Antibacterial activity against Citrobacter braakii. In kind it is functional.
Data set [21] relates to Staphylococcus aureus. Nature of the data set: Antibacterial activity against methicillin resistant Staphylococcus aureus. The data set is classed as functional.
Data set [22] concerns Neisseria gonorrhoeae. Nature of the data set: Antibacterial activity against Neisseria gonorrhoeae. The data set is classed as functional.
Data set [23] in a line: Acute toxicity in mouse at 150 mg/kg, ip administered as single dose. The data set is classed as organism-based. The following applies: in vivo. Summed up: as §1
The nature of data set [24]: Selectivity index, ratio of IC50 for HDF cells to IC50 for human HeLa cells. The data set is classed as toxicity. To be noted: HDF cells versus HeLa cells, read-out: Ratio IC50.
In data set [25] the test system is HeLa. Nature of the data set: Cytotoxicity against human HeLa cells. The data set is classed as functional, cell-based.
Data set [26] has as its system NHDF. Nature of the data set: Cytotoxicity against HDF cells. The data set is classed as cell-based, Homo sapiens. To be noted: nhdf.
Data set [27] can be described thus: Drug metabolism assessed as nitric oxide release in absence of rat plasma by Griess reagent based assay. In kind it is cell-free. Background: The Griess reaction detects nitrite, a stable product of nitric oxide.
Data set [28] has as its system Trichophyton violaceum. Nature of the data set: Antifungal activity against Trichophyton violaceum. In kind it is functional.
Data set [29] has as its system Rattus norvegicus. Nature of the data set: Analgesic activity in rat assessed as prolongation of latency period at 15 mg/kg, ip measured after 1 hr by hot-plate test relative to control. In kind it is functional. Summed up:
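Hot-plate test in rats. Compounds were given by intraperitoneal injection. Latency was read at 1 h and, for some compounds, also at 2 h after dosing. Results are expressed as % prolongation of the latent period versus vehicle-treated control. Significance was given as p-values.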
In general terms: In hot-plate and tail-flick tests a longer latency is read as antinociception.

Values after ≈ are worked out from the molar mass of the structure shown. Active and inactive are the calls of the source. The calls are words filed in the database; no cut-off is given here.

For orientation: MIC means the lowest concentration found to suppress growth. Regarding `O=Nc1c(C(F)(F)F)n[nH]c1-c1ccco1`, the MIC worked out at 6.2 µg/mL (≈ 26.8 µM) in [1]; 50 µg/mL (≈ 216 µM) in [3]; 7.8 µg/mL (≈ 33.7 µM) in [4]; 12.5 µg/mL (≈ 54.1 µM) in [5]; 31.2 µg/mL (≈ 135 µM) in data set [6]; 125 µg/mL (≈ 541 µM) in data set [7]. The MIC in data set [8] is 12.5 µg/mL (≈ 54.1 µM); in data set [9], over 500 µg/mL; in data set [10], 50 µg/mL (≈ 216 µM); in [11], 50 µg/mL (≈ 216 µM); in [12], 62.5 µg/mL (≈ 270 µM); in data set [13] it was 125 µg/mL (≈ 541 µM). For the same molecule, the MIC turned out to be 125 µg/mL (≈ 541 µM) in data set [14]; 25 µg/mL (≈ 108 µM) in data set [15]; 25 µg/mL (≈ 108 µM) in data set [16]; 62.5 µg/mL (≈ 270 µM) in data set [19]; 125 µg/mL (≈ 541 µM) in data set [20]; 15.6 µg/mL (≈ 67.5 µM) in data set [21]. The molecule also displayed a minimal inhibitory concentration (MIC) in data set [22] of 15.6 µg/mL (≈ 67.5 µM). In [2], the result was Active. The Activity in data set [17] is 0.02 equiv; in data set [18], “Toxic”.

By IC50 is commonly meant the concentration that inhibits the measured activity by half. As to `Cc1[nH]nc(C(F)(F)F)c1N=O`, the minimal inhibitory concentration (MIC) in [1] stood at 1.62 µg/mL (≈ 9.05 µM); in [3], 50 µg/mL (≈ 279 µM); in data set [4] it was 7.8 µg/mL (≈ 43.6 µM); in data set [5], 25 µg/mL (≈ 140 µM); in data set [6], 31.2 µg/mL (≈ 174 µM); in data set [7], 250 µg/mL (≈ 1400 µM). Also, the minimal inhibitory concentration (MIC) came out at 25 µg/mL (≈ 140 µM) in data set [8]; 500 µg/mL (≈ 2790 µM) in data set [9]; 50 µg/mL (≈ 279 µM) in data set [10]; 50 µg/mL (≈ 279 µM) in [11]; 31.2 µg/mL (≈ 174 µM) in data set [12]; 250 µg/mL (≈ 1400 µM) in data set [13]. For the same molecule, the MIC in data set [14] is 500 µg/mL (≈ 2790 µM); in [15], 50 µg/mL (≈ 279 µM); in data set [16], 50 µg/mL (≈ 279 µM); in [19], 250 µg/mL (≈ 1400 µM); in data set [20] it was 250 µg/mL (≈ 1400 µM); in data set [21], 62.5 µg/mL (≈ 349 µM). The molecule also registered an MIC in data set [22] of 15.6 µg/mL (≈ 87.1 µM). Besides, the outcome in data set [2] was Active. Moreover, the Activity result was “Toxic” in data set [23] and “Dose-dependent effect” in data set [25]. Also, in data set [24], the selectivity ratio is over 1.62. The IC50 in data set [25] (Homo sapiens, HeLa, read-out: IC50) was 61.6 µM; in data set [26] it was “Not Active”. The result in data set [17] was inactive.

On to `O=[N+]([O-])O[C@H]1CO[C@H]2[C@@H]1OC[C@H]2O[N+](=O)[O-]`, for which, in [27], the Drug metabolism result was “Metabolite detected”.

With `Cn1nc(C(F)(F)F)c(N=O)c1-c1ccco1`, the MIC in data set [1] is 12.5 µg/mL (≈ 51 µM); in data set [3], 12.5 µg/mL (≈ 51 µM); in [5] it was 12.5 µg/mL (≈ 51 µM); in [28] it was 6.25 µg/mL (≈ 25.5 µM); in [6] it was 15.6 µg/mL (≈ 63.6 µM); in data set [7] it was over 500 µg/mL. In addition, the MIC in data set [8] was 12.5 µg/mL (≈ 51 µM); in data set [9], over 500 µg/mL; in data set [10] it was 25 µg/mL (≈ 102 µM); in [11] it was 12.5 µg/mL (≈ 51 µM); in data set [12] it was over 500 µg/mL; in data set [13] it was over 500 µg/mL. For the same molecule, the MIC in data set [14] is over 500 µg/mL; in [16] it was 50 µg/mL (≈ 204 µM); in [19], over 500 µg/mL; in [20], over 500 µg/mL; in [21] it was 31.2 µg/mL (≈ 127 µM); in data set [22], 125 µg/mL (≈ 510 µM). Besides, the result in [2] was Active. Further, the MIC result in data set [15] is “inactive”. Further, the Activity in data set [17] was 0.02 equiv. In data set [29], the outcome was inactive.
